This note sets out measurements from ChEMBL document CHEMBL1129630, “Synthesis and structure-activity relationships of retinoid X receptor selective diaryl sulfide analogs of retinoic acid” (J Med Chem, 1996).

Test [1] concerns the target T1, Retinoic acid receptor beta (Homo sapiens, UniProt P10826).
T1 sequence (P10826 whole entry): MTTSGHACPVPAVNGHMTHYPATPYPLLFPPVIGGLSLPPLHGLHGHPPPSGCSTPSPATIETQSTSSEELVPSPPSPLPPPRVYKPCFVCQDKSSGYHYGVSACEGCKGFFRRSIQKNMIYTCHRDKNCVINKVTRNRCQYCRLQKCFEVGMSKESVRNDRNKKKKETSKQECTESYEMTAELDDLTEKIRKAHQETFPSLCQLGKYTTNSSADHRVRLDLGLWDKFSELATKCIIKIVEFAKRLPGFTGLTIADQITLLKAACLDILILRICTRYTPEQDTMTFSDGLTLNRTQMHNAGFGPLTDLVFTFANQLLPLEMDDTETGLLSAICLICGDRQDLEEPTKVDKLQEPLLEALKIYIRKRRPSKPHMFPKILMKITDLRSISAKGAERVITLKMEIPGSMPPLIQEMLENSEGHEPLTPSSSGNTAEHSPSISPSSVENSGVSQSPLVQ
Nature of the test: Transcriptional activation of Retinoic acid receptor RAR beta;NA=not active. On the set-up: species or system Cercopithecidae. In short, it runs like this: (§1)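 CV-1 cells transiently cotransfected with the receptor construct and a reporter gene, with induced transcription measured. Activity is normalized to all-trans RA. EC50 is the concentration giving 50% of maximal observed response, from a single experiment in triplicate.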

Test [2] deals with T2, Retinoic acid receptor RXR-gamma (Homo sapiens, UniProt P48443).
T2 sequence (P48443 whole entry): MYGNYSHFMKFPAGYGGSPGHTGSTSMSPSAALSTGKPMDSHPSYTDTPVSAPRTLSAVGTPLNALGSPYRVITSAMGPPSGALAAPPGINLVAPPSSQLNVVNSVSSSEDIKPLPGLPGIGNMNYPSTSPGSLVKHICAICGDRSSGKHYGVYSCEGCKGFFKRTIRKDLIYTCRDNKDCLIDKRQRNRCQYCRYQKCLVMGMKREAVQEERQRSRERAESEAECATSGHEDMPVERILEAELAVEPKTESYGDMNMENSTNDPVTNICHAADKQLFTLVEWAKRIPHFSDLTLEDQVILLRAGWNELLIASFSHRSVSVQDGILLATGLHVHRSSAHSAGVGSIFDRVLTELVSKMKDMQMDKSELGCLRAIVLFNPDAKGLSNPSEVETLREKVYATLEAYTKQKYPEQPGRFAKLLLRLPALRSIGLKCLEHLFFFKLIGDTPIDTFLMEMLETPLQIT
Nature of the test: Transcriptional activation of Retinoid X receptor RXR gamma. On the set-up: species or system Cercopithecidae. The procedure, abridged:
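CV-1 cells transiently cotransfected with the receptor construct and a reporter gene, with induced transcription measured. Activity is normalized to all-trans RA.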

In test [3] the target is T3, Retinoic acid receptor RXR-alpha (Mus musculus, UniProt P28700).
T3 sequence (P28700 whole entry): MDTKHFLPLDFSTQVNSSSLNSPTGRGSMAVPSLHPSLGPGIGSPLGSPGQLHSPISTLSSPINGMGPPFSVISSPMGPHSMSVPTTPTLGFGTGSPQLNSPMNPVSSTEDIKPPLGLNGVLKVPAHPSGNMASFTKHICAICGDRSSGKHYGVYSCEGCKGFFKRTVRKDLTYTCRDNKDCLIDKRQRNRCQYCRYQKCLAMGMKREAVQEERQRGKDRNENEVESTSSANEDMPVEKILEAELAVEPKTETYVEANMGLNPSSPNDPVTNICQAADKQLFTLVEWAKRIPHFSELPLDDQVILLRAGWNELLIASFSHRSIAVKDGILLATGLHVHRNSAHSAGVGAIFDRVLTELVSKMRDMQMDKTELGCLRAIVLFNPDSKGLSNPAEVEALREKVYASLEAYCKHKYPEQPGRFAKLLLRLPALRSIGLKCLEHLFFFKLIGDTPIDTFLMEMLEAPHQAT
Nature of the test: Dissociation constant for binding to Retinoid X receptor alpha.

Test [4] addresses T4, Retinoic acid receptor alpha (Homo sapiens, UniProt P10276).
T4 sequence (P10276 whole entry): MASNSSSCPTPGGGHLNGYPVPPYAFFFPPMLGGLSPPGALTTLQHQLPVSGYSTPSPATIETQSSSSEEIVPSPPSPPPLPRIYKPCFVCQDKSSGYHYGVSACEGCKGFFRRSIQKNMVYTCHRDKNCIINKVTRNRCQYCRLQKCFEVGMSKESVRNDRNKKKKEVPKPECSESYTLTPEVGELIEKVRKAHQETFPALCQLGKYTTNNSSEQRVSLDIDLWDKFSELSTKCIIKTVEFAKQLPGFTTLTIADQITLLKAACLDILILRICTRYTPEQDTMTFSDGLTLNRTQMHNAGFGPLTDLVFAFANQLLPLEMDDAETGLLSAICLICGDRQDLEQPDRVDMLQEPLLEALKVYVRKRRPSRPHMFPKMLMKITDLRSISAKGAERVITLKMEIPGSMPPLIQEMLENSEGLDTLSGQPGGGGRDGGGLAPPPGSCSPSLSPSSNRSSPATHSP
Nature of the test: Transcriptional activation of Retinoic acid receptor RAR alpha;NA=not active. Further details: species or system Cercopithecidae; call rule not given here. The procedure, abridged:
as §1

Test [5] concerns the target T5, Retinoic acid receptor gamma (Homo sapiens, UniProt P13631).
T5 sequence (P13631 whole entry): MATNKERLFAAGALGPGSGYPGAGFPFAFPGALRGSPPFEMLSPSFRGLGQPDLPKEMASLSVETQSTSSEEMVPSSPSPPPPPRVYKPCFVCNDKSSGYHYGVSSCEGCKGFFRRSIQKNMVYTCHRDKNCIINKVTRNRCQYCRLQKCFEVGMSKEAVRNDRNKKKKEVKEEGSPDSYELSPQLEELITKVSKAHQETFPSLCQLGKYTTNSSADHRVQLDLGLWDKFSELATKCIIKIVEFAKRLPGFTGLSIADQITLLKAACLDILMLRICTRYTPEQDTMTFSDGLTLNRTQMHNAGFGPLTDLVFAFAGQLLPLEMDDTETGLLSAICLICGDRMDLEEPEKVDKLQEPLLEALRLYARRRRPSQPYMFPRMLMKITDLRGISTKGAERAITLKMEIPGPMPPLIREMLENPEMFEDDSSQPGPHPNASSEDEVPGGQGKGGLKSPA
Nature of the test: Transcriptional activation of Retinoic acid receptor RAR gamma;NA=not active. Further details: species or system Cercopithecidae. In short, it runs like this:
as §1

Test [6] addresses T6, Retinoic acid receptor gamma (Mus musculus, UniProt P18911).
T6 sequence (P18911 whole entry): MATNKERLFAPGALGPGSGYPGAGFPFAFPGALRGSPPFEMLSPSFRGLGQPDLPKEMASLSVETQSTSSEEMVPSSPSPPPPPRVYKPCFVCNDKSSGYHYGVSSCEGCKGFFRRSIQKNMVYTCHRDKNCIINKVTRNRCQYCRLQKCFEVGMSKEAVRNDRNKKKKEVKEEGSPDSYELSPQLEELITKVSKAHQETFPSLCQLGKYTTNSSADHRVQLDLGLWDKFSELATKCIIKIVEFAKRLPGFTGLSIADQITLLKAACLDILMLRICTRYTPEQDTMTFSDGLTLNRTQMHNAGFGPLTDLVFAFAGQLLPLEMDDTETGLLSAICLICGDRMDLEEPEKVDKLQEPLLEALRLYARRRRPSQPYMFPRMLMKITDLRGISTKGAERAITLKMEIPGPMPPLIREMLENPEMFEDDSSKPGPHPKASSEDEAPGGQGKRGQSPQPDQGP
In words: Dissociation constant for binding to Retinoic acid receptor gamma. In short, it runs like this: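 Competitive binding assays against each receptor subtype, with Kd values taken from competition.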

One may read the EC50 as the concentration needed to bring the measured effect to its halfway point. A higher EC50 goes with a need for much substance. As usually defined, the Kd is the constant that tells how readily two partners part at equilibrium. Read a high Kd as weaker binding.

Molecules are shown by their SMILES. A value given as a limit tells only on which side of the number the result lay.

With `Cc1cc2c(cc1Sc1ccc(C(=O)O)cn1)C(C)(C)CCC2(C)C`, the half-maximal effective concentration (EC50) result is “Not Active” in test [1], 42 nM in test [2], “Not Active” in test [4] and “Not Active” in test [5]. Binding in test [3] was characterised by a dissociation constant (Kd) of 32 nM.

As for `Cc1cc2c(cc1Sc1ncc(C(=O)O)s1)C(C)(C)CCC2(C)C`, the EC50 result in test [1] is “Not Active”; in test [2], 1900 nM; in test [4], “Not Active”; in test [5] it was “Not Active”. The dissociation constant (Kd) in test [3] and in test [6] was 1000 nM each time.

As to `Cc1cc2c(cc1S(=O)(=O)c1ccc(C(=O)O)cc1)C(C)(C)CCC2(C)C`, the 50% effective concentration (EC50) entry in test [1], in test [4] and in test [5] was “Not Active” throughout. The Kd is 2520 nM in test [3] and 10000 nM in test [6].

In the case of `Cc1cc2c(cc1Sc1ccc(C(=O)O)cc1)C(C)(C)CCC2(C)C`, the EC50 result was “Not Active” in test [1], 280 nM in test [2] and “Not Active” in test [4]. Besides, the values for the Kd in test [3] and in test [6] were 296 nM and 10000 nM, respectively.

Regarding `CC1(C)CCC(C)(C)c2cc(Sc3ccc(C(=O)O)cc3)ccc21`, the Kd in test [3] is 3870 nM; in test [6] it was greater than 10000 nM. In test [4], the EC50 entry is listed as “Not Active”.

On to `Cc1cc2c(cc1[S+]([O-])c1ccc(C(=O)O)cc1)C(C)(C)CCC2(C)C` (stereo not given), for which the EC50 entry in test [1] was “Not Active”; in test [2] it was 1600 nM; in test [4], “Not Active”; in test [5] it was “Not Active”. For the same molecule, the dissociation constant Kd is greater than 10000 nM in test [3] and 10000 nM in test [6].
